Data set [1] relates to CHO-K1. Briefly: Inhibition of polyamine transporter in DFMO-treated CHOK1 cells assessed as prevention of spermidine entry into cells by measuring rescue of DFMO-induced reduction in cell growth at 1 to 10 uM measured after 48 hrs in presence of amine oxidase suppressor aminoguanidine by MTS assay. Type of data set: cell-based. Particulars: Cricetulus griseus. In a few lines: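 CHO K1 cells (1000 cells/well) were pre-incubated 24 h with 1 mM aminoguanidine. They were then given fixed DFMO (4.2 mM) and spermidine (1 μM) plus increasing compound doses for 48 h at 37°C. EC50 is the concentration bringing MTS relative growth halfway between the DFMO+Spd and DFMO-only controls. Runs were done twice in triplicate, with SD.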
Background: Tetrazolium dyes change colour on reduction, which living cells bring about.

Data set [2] relates to L3.6pl. Briefly: Potentiation of 2 uM N-(anthracenylmethyl) homospermidine-induced toxicity in human L3.6PL cells assessed as increase in Ant-44-induced reduction in cell growth measured after 72 hrs in presence of amine oxidase suppressor aminoguanidine by MTS assay. Type of data set: functional, cell-based. In a few lines:
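L3.6pl cells (500 cells/well) were pretreated 24 h with 250 μM aminoguanidine in PBS, then given Ant-44 (2 μM) with increasing compound for 72 h at 37°C. MTS growth was read, with EC50 relative to the Ant-44-only control.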

The test system of data set [3] is CHO-K1. Kind of data set: Cytotoxicity against CHOK1 cells assessed as effect on cell growth at 10 uM measured after 48 hrs by MTS assay. The class given is cell-based, Cricetulus griseus. The settings on record: chinese hamster, cho-k1, 48 h.
The subject of data set [4] is L3.6pl. Briefly: Cytotoxicity against human L3.6PL cells assessed as reduction in cell viability at 5 uM measured after 72 hrs by MTS assay. The class given is cell-based.
Data set [5] has as its system CHO-K1. Briefly: Potentiation of 0.5 uM N-(anthracenylmethyl) homospermidine-induced toxicity in CHOK1 cells assessed as increase in Ant-44-induced reduction in cell growth measured after 48 hrs in presence of amine oxidase suppressor aminoguanidine by MTS assay. The class given is functional, cell-based. Particulars: Cricetulus griseus. Put shortly: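 CHO K1 cells were pretreated 24 h with 1 mM aminoguanidine, then given fixed Ant-44 (0.5 μM) plus increasing compound (up to 5 μM) for 48 h at 37°C. MTS growth was read, with EC50 defined as the dose halving growth relative to Ant-44 alone. Runs were done twice in triplicate, with SD.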

In data set [6] the test system is L3.6pl. Briefly: Cytotoxicity against human L3.6PL cells assessed as reduction in cell viability measured after 72 hrs by MTS assay. Type of data set: cell-based. In a few lines:
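L3.6pl cells, 500 cells/well in RPMI 1640 with 10% FBS and 250 μM aminoguanidine, plated overnight. Compound in PBS added, then 72 h at 37°C. MTS absorbance at 490 nm. IC50 is the dose giving 50% relative growth versus untreated control. Run twice in triplicate.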

Data set [7] relates to CHO-K1. Kind of data set: Inhibition of polyamine transporter in CHOK1 cells assessed as rescue of 2.4 uM N-(anthracenylmethyl) homospermidine-induced toxicity by measuring cell growth at 7 uM measured after 48 hrs in presence of amine oxidase suppressor aminoguanidine by MTS assay (reference value: 23%). Also noted: scale not given: the % may be the effect or the level left. Particulars: Cricetulus griseus. Type of data set: cell-based. Put shortly:
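CHO K1 cells (1000 cells/well, aminoguanidine 1 mM preincubation) were given a toxic Ant-44 dose (2.4 μM) with candidate compound at 5 or 7 μM. Cells were incubated 48 h at 37°C, and relative growth versus untreated control was read by MTS.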

The subject of data set [8] is CHO-K1. Briefly: Cytotoxicity against CHOK1 cells assessed as effect on cell growth at < 7 uM measured after 48 hrs by MTS assay. Type of data set: cell-based, Cricetulus griseus. The settings on record: chinese hamster, cho-k1, 48 h.
Data set [9] deals with Large neutral amino acids transporter small subunit 1 (Homo sapiens) (UniProt Q01650). Kind of data set: Inhibition of LAT1-mediated [3H]-leucine uptake in human L3.6PL cells at 30 uM and 37 degree C measured after 2 mins by scintillation counter method. The class given is cell-based.
Large neutral amino acids transporter small subunit 1 (Homo sapiens), sequence (Q01650 whole entry): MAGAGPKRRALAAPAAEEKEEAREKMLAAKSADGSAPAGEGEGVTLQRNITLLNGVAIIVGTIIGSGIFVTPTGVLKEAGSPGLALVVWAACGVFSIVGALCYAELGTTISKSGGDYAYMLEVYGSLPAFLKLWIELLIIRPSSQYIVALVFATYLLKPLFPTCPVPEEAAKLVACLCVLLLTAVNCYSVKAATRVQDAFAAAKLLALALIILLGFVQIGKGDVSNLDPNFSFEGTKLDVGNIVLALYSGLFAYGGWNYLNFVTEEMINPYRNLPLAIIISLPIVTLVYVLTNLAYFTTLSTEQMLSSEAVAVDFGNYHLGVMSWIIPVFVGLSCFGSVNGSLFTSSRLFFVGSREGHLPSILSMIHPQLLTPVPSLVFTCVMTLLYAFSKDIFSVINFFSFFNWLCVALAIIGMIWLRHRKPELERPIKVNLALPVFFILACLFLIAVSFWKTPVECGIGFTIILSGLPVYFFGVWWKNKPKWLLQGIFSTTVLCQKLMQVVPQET

The record followed here is ChEMBL document CHEMBL4613249, “Serendipitous Discovery of Leucine and Methionine Depletion Agents during the Search for Polyamine Transport Inhibitors” (J Med Chem, 2020).

The source made the active and inactive calls.

For orientation: EC50 means the concentration at which the effect is half-maximal. The IC50 is the concentration at which inhibition is half-maximal. On to `CC(C)(C)CCN1CCN([C@H](CNCc2ccccc2)Cc2ccccc2)C[C@@H]1Cc1ccccc1`, for which, in the data set on CHO-K1 [1], the inhibition result is “inactive”. The EC50 with L3.6pl [2] came out at 3.27 µM; in the data set with CHO-K1 [5] (CHO-K1, 48 h) it was 0.75 µM. Also, the Activity result in the data set with CHO-K1 [3] is “Non-Toxic”; with L3.6pl [4], “Non-Toxic”; in the data set on CHO-K1 [5], “Dose-dependent effect”; in the data set with CHO-K1 [7], 2.1%; in the data set with CHO-K1 [8], “Non-Toxic”. Besides, the IC50 in the data set on L3.6pl [6] is 11.7 µM.

Regarding `Nc1cc(COc2c(Cl)cc(C[C@H](N)C(=O)O)cc2Cl)c2oc(-c3ccccc3)nc2c1`, the inhibition entry in [9] was “Active”.
